Measured values published in ChEMBL document CHEMBL4028832, “Design and synthesis of 1,2,3-triazolo-phenanthrene hybrids as cytotoxic agents” (Bioorg Med Chem Lett, 2017).
pIC50: −log10 of the molar value.

Columns and labels:
Type in all cases: functional, cell-based
A549 = test: Cytotoxicity against human A549 cells after 48 hrs by MTT assay; conditions: A549, 48 h
Procedure, shortened: (§1)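 The human cancer lines and mouse 4T1 breast cells were treated with compound for 48 h and assessed by MTT assay. IC50 is the concentration giving 50% inhibition. 5-Fluorouracil served as the MTT standard.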

PC-3 = test: Cytotoxicity against human PC3 cells after 48 hrs by MTT assay; conditions: PC-3, 48 h; procedure, shortened: as §1
DU-145 = test: Cytotoxicity against human DU145 cells after 48 hrs by MTT assay; conditions: DU-145, 48 h; procedure, shortened: as §1
HGC-27 = test: Cytotoxicity against human HGC27 cells after 48 hrs by MTT assay; conditions: HGC-27, 48 h; procedure, shortened: as §1
HeLa = test: Cytotoxicity against human HeLa cells after 48 hrs by MTT assay; procedure, shortened: as §1
BT-549 = test: Cytotoxicity against human BT549 cells after 48 hrs by MTT assay; conditions: BT-549, 48 h; procedure, shortened: as §1
MDA-MB-231 = test: Cytotoxicity against human MDA-MB-231 cells after 48 hrs by MTT assay; conditions: MDA-MB-231, 48 h; procedure, shortened: as §1
MDA-MB-453 = test: Cytotoxicity against human MDA-MB-453 cells after 48 hrs by MTT assay; conditions: MDA-MB-453, 48 h; procedure, shortened: as §1
4T1 = test: Cytotoxicity against mouse 4T1 cells after 48 hrs by MTT assay; conditions: 4T1, 48 h; procedure, shortened: as §1

SMILES	pIC50 (A549)	pIC50 (PC-3)	pIC50 (DU-145)	pIC50 (HGC-27)	pIC50 (HeLa)	pIC50 (BT-549)	pIC50 (MDA-MB-231)	pIC50 (MDA-MB-453)	pIC50 (4T1)
COc1cc2cc(Cn3cc(COc4ccc5c(c4)OCO5)nn3)c3cc(OC)c(OC)cc3c2cc1OC	4.84	4.88	4.78	5.02	< 4.70	4.74	4.90	4.72	5.19
C=CCc1ccc(OCc2cn(Cc3cc4cc(OC)c(OC)cc4c4cc(OC)c(OC)cc34)nn2)c(OC)c1	< 4.70	< 4.70	< 4.70	5.12	5.15	< 4.70	< 4.70	< 4.70	5.14
COc1cc2cc(Cn3cc(COc4c(Br)cccc4Br)nn3)c3cc(OC)c(OC)cc3c2cc1OC	< 4.70	4.85	< 4.70	5.44	5.29	< 4.70	< 4.70	< 4.70	5.13
COc1cc2cc(Cn3cc(COc4ccccc4OC)nn3)c3cc(OC)c(OC)cc3c2cc1OC	< 4.70	< 4.70	< 4.70	5.04	4.95	< 4.70	< 4.70	< 4.70	< 4.70
COc1cc2cc(Cn3cc(COc4ccc(OCc5ccccc5)cc4)nn3)c3cc(OC)c(OC)cc3c2cc1OC	< 4.70	< 4.70	< 4.70	5.02	4.68	4.84	< 4.70	< 4.70	5.03
COc1cc2cc(Cn3cc(CN4C(=O)c5ccccc5C4=O)nn3)c3cc(OC)c(OC)cc3c2cc1OC	< 4.70	5.12	5.59	5.12	4.90	< 4.70	4.93	< 4.70	4.95
COc1cc2cc(Cn3cc(COc4ccc(-c5ccccc5)cc4)nn3)c3cc(OC)c(OC)cc3c2cc1OC	< 4.70	4.90	< 4.70	< 4.70	< 4.70	< 4.70	< 4.70	< 4.70	4.97
COc1ccc2c3c(c4cc(OC)c(OC)cc4c2c1)C[C@H]1CCCN1C3 [(-)-ANTOFINE]							7.92		
COc1cc2cc(Cn3cc(CN4CCCc5ccccc54)nn3)c3cc(OC)c(OC)cc3c2cc1OC	< 4.70	4.86	< 4.70	< 4.70	< 4.70	< 4.70	< 4.70	< 4.70	< 4.70
